Laboratory results taken from ChEMBL document CHEMBL3397026, “Synthesis and structure-activity relationships of novel phenoxyacetamide inhibitors of the Pseudomonas aeruginosa type III secretion system (T3SS)” (Bioorg Med Chem, 2015).

biological target: not listed separately; assay: Inhibition of T3SS-mediated secretion of an ExoS-beta-lactamase fusion protein into the culture medium in Pseudomonas aerguinosa MDM973 assessed as inhibition of nitrocefin hydrolysis by secretion assay; design: species or system Pseudomonas aeruginosa; settings: not given
In short: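 ExoS-βLA fusion protein secreted by strain MDM973, detected as hydrolysis of chromogenic nitrocefin by the externalized enzyme. Absorbance read at 490 nm. Percent inhibition calculated relative to drug-free (0%) and uninduced controls (no ExoS-βLA secreted; 100%).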

| IC50 | SMILES |
| --- | --- |
| > 100 µM | O=C(COc1ccc(Cl)cc1Cl)NCc1ccc2c(c1)OCO2 |
| > 100 µM | CC(C)(Oc1ccc(Cl)cc1Cl)C(=O)NCc1ccc2c(c1)OCO2 |
| > 100 µM | CCCC(Oc1ccc(Cl)cc1Cl)C(=O)NCc1ccc2c(c1)OCO2 (centres undefined) |
| > 100 µM | CC(C)C(Oc1ccc(Cl)cc1Cl)C(=O)NCc1ccc2c(c1)OCO2 (centres undefined) |
| > 100 µM | CC(Oc1ccc(Cl)cc1F)C(=O)NCc1ccc2c(c1)OCO2 (centres undefined) |
| > 100 µM | CC(Oc1ccc(F)cc1F)C(=O)NCc1ccc2c(c1)OCO2 (centres undefined) |
| > 100 µM | CC(Oc1ccc(C#N)cc1Cl)C(=O)NCc1ccc2c(c1)OCO2 (centres undefined) |
| > 100 µM | COc1ccc(OC(C)C(=O)NCc2ccc3c(c2)OCO3)c(Cl)c1 (centres undefined) |
| > 100 µM | CC(C(=O)NCc1ccc2c(c1)OCO2)S(=O)(=O)c1ccc(Cl)cc1Cl (centres undefined) |
| > 100 µM | CC(C(=O)NCc1ccc(F)cc1)S(=O)(=O)c1ccc(Cl)cc1Cl (centres undefined) |
| > 100 µM | CC(Cc1ccc(Cl)cc1Cl)C(=O)NCc1ccc2c(c1)OCO2 (centres undefined) |
| > 100 µM | CC(Cc1ccc(Cl)cc1Cl)C(=O)NCc1ccc(F)cc1 (centres undefined) |
| > 100 µM | CC(Oc1ccc(Cl)cc1Cl)C(=O)NC(C(=O)O)c1ccc(F)cc1 (centres undefined) |
| > 100 µM | CC(Oc1ccc(Cl)cc1Cl)C(=O)Nc1ccc(F)cc1 (centres undefined) |
| > 100 µM | CC(Oc1ccc(Cl)cc1Cl)C(=O)NCCCc1ccc(F)cc1 (centres undefined) |
| > 100 µM | CC(Oc1ccc(Cl)cc1Cl)C(=O)OCc1ccc(F)cc1 (centres undefined) |
| > 100 µM | CC(Oc1ccc(Cl)cc1Cl)C(=O)OCCc1ccc(F)cc1 (centres undefined) |
| > 100 µM | CC(Oc1ccc(Cl)cc1Cl)C(=O)CCc1ccc(F)cc1 (centres undefined) |

| SMILES | IC50 |
| --- | --- |
| CC(Oc1ccc(Cl)cc1Cl)C(=O)N(C)Cc1ccc(F)cc1 (centres undefined) | 28.5 µM |
| COc1ccccc1CNC(=O)C(C)Oc1ccc(Cl)cc1Cl (centres undefined) | 28 µM |
| CC(Oc1ccc(Cl)cc1Cl)C(=O)NCc1ccc2sccc2c1 (centres undefined) | 6 µM |

test system: not listed separately; assay: Inhibition of T3SS-mediated translocation in Pseudomonas aerguinosa PA99U co-expressing PcrV and PopB/PopD assessed as inhibition of ExoU-mediated lysis of co-incubated CHO cells by LDH release assay; type: cell-based; settings: Pseudomonas aeruginosa
In short: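 CHO cells co-incubated with P. aeruginosa PA99U33 plus compound, with procedure otherwise per earlier work. ExoU-mediated CHO lysis read out as LDH release. A parallel run without bacteria gave CHO cytotoxicity (CC50).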

| SMILES | IC50 |
| --- | --- |
| CC(Oc1ccc(Cl)cc1Cl)C(=O)NCc1ccc2sccc2c1 (centres undefined) | 5.3 µM |

test system: CHO; assay: Cytotoxicity against CHO cells by LDH release assay; type: cell-based; settings: Cricetulus griseus
In short: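 Assay run in parallel with the T3SS translocation assay, with CHO cells and compound but no P. aeruginosa. Cell death read as LDH release; CC50 derived.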

| SMILES | IC50 |
| --- | --- |
| CC(Oc1ccc(Cl)cc1Cl)C(=O)NCc1cccc2[nH]ccc12 (centres undefined) | 24 µM |
| CCC(Oc1ccc(Cl)cc1Cl)C(=O)NCc1ccc2c(c1)OCO2 (centres undefined) | 67 µM |
| CC(Oc1ccc(Cl)cc1)C(=O)NCc1ccc2c(c1)OCO2 (centres undefined) | 65 µM |
| CC(Oc1ccc(Cl)cc1Cl)C(=O)NCc1ccc(F)cc1 (centres undefined) | 59 µM |
| C[C@H](NC(=O)[C@@H](C)Oc1ccc(Cl)cc1Cl)c1ccc(F)cc1 | 32 µM |
| C[C@@H](Oc1ccc(Cl)cc1Cl)C(=O)N[C@H](C)c1ccc(F)cc1 | 97 µM |
| CC(Oc1ccc(Cl)cc1Cl)C(=O)NC1(c2ccc(F)cc2)CC1 (centres undefined) | 28 µM |
| CC(Oc1ccc(Cl)cc1Cl)C(=O)NCCc1ccc(F)cc1 (centres undefined) | 17 µM |
| CC(Oc1ccc(Cl)cc1Cl)C(=O)NNc1ccc(F)cc1 (centres undefined) | 35 µM |
| CC(Oc1ccc(Cl)cc1Cl)C(=O)NNCc1ccc(F)cc1 (centres undefined) | 31 µM |
| CC(Oc1ccc(Cl)cc1Cl)C(=O)NOCc1ccc(F)cc1 (centres undefined) | 59 µM |
| CC(Oc1ccc(Cl)cc1Cl)C(=O)NCc1ccccc1 (centres undefined) | 95 µM |
| CC(Oc1ccc(Cl)cc1Cl)C(=O)NCc1cccc(F)c1 (centres undefined) | 27 µM |
| CC(Oc1ccc(Cl)cc1Cl)C(=O)NCc1ccccc1F (centres undefined) | 47 µM |
| CC(Oc1ccc(Cl)cc1Cl)C(=O)NCc1ccc(Cl)cc1 (centres undefined) | 39 µM |
| CC(Oc1ccc(Cl)cc1Cl)C(=O)NCc1cccc(Cl)c1 (centres undefined) | 19 µM |
| Cc1ccc(CNC(=O)C(C)Oc2ccc(Cl)cc2Cl)cc1 (centres undefined) | 25 µM |
| Cc1cccc(CNC(=O)C(C)Oc2ccc(Cl)cc2Cl)c1 (centres undefined) | 45 µM |
| COc1ccc(CNC(=O)C(C)Oc2ccc(Cl)cc2Cl)cc1 (centres undefined) | 71 µM |
| COc1ccc(CNC(=O)C(C)Oc2ccc(Cl)cc2Cl)cc1OC (centres undefined) | 36 µM |
| CC(Oc1ccc(Cl)cc1Cl)C(=O)NCc1ccc2sccc2c1 (centres undefined) | 30 µM |
| CC(Oc1ccc(Cl)cc1Cl)C(=O)NCc1ccc2occc2c1 (centres undefined) | 11 µM |
| CC(Oc1ccc(Cl)cc1Cl)C(=O)NCc1ccc2cc[nH]c2c1 (centres undefined) | 9.4 µM |
| CC(Oc1ccc(Cl)cc1Cl)C(=O)NCc1cc2ccccc2[nH]1 (centres undefined) | 12 µM |
| CC(Oc1ccc(Cl)cc1Cl)C(=O)NCc1ccc2c(ccn2C)c1 (centres undefined) | 6.3 µM |
| CC(Oc1ccc(Cl)cc1Cl)C(=O)NCc1cnc2[nH]ccc2c1 (centres undefined) | 21 µM |
| CC[C@@H](Oc1ncc(Cl)cc1Cl)C(=O)NC(CO)c1ccc(F)cc1 (some centres undefined) | 75 µM |
